Assay results as given in ChEMBL document CHEMBL1133534, “1,3-Diaryl-4,5,6,7-tetrahydro-2H-isoindole derivatives: a new series of potent and selective COX-2 inhibitors in which a sulfonyl group is not a structural requisite” (J Med Chem, 2000).
pIC50: −log10 of the molar value. Active and inactive are the calls of the source. The rule behind the calls is not given here.

Legend:
[1] = biological target: T1, Prostaglandin G/H synthase 2 (Mus musculus, UniProt Q05769); experiment: Inhibition against prostaglandin G/H synthase 2 from mouse resident macrophages
T1 sequence (Q05769 whole entry): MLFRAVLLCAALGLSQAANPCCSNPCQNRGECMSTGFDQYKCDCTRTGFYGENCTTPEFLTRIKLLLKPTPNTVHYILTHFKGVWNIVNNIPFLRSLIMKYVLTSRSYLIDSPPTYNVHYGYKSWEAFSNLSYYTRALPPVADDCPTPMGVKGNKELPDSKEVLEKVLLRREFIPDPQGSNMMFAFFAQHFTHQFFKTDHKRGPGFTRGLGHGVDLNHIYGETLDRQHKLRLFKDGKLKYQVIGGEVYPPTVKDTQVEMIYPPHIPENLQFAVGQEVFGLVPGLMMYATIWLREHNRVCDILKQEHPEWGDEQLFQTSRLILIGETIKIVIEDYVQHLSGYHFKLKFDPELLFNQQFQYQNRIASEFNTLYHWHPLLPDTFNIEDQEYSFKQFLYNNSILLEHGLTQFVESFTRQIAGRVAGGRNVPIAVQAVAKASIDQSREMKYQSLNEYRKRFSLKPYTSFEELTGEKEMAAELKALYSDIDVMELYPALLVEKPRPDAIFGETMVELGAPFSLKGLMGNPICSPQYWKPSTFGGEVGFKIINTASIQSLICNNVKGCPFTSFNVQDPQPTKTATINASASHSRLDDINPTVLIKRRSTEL

[2] = biological target: T2, Prostaglandin G/H synthase 1 (Mus musculus, UniProt P22437); experiment: Inhibition against prostaglandin G/H synthase 1 from mouse resident macrophages
T2 sequence (P22437 whole entry): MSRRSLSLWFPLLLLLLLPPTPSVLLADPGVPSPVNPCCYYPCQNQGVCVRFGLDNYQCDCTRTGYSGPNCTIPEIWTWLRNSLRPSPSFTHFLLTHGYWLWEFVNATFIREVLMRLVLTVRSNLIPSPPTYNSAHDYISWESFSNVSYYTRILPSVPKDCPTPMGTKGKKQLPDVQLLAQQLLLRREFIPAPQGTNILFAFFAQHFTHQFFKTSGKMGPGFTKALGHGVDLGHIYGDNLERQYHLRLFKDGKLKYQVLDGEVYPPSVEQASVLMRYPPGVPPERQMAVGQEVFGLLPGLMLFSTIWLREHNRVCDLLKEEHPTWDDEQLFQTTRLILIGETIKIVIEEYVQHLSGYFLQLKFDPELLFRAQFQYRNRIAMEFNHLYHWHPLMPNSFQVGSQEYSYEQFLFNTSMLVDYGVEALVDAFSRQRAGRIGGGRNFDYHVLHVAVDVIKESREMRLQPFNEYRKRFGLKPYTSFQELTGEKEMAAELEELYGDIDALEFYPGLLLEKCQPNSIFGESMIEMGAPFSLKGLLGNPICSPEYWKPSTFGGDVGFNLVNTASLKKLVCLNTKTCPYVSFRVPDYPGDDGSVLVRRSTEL

Mus musculus [3] = organism: Mus musculus; experiment: (§1) Compound was evaluated for its effective dose to inhibit gastric PGE-2; format: tissue-based; settings: Stomach
Method in brief: (§2)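 Mice with air pouches (18 h old) were dosed orally with compound or vehicle. After 1 h, 500 µL sterile 1% carrageenan was injected into the pouch, and mice were killed 5 h later. Pouch lavage (heparinized HBSS) was cooled on ice, and PGE2 was measured by EIA after solid-phase extraction. Excised stomachs were rinsed and incubated 15 min in PBS, and supernatant PGE2 was measured by EIA. ED50 from 3 or 4 doses, at least 8 mice/group.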

Mus musculus [4] = organism: Mus musculus; experiment: (§3) Compound was evaluated for its effective dose to inhibit exudate PGE-2
Method in brief: (§4)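 Mice given compound or vehicle orally 18 h after air-pouch induction; 1 h later 500 µL sterile 1% carrageenan injected into pouch; sacrifice 5 h after carrageenan. Pouch lavaged with 2 mL heparinized HBSS, kept on ice, PGE2 measured by EIA after solid-phase extraction. ED50 from 3 or 4 dose points, at least 8 mice/group.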

[5] = Gastric toxicity of the compound.
Method in brief: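 Male Swiss mice, fasted overnight with water, were dosed orally at 400 mg/kg or given vehicle, and killed by cervical dislocation 5 h later. The stomach was opened and mucosal damage scored blind from 0 (normal) to 5 (perforation). Mean ± SEM, 8 animals/group.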

Rattus norvegicus [6] = experiment: Effective dose for inhibition of edema after oral administration (95% confidence limits); format: functional
Method in brief: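 Adjuvant-induced arthritis in female Lewis rats, with oral dosing. Edema of the noninjected paw was read at day 21, 10 rats/group. ED50 was estimated by linear regression with 95% confidence limits.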

[7] = biological target: T3, Prostaglandin G/H synthase 2 (Homo sapiens, UniProt P35354)
T3 sequence (P35354 whole entry): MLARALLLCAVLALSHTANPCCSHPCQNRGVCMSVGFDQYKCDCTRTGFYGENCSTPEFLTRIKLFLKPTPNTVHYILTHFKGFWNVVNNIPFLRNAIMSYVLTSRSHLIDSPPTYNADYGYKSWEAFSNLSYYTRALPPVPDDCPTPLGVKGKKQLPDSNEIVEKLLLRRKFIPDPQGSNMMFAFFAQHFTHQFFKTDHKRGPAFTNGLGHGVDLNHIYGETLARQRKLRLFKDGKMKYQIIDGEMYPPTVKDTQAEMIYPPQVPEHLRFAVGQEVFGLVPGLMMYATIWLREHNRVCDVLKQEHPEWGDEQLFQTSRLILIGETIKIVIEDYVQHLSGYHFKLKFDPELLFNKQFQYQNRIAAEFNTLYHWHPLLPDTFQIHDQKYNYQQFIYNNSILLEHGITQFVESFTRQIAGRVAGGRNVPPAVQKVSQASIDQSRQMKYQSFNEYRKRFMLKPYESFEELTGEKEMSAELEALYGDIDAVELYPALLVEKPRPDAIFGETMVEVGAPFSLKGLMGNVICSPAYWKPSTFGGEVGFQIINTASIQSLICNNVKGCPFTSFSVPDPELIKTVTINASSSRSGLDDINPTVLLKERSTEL

[8] = biological target: Prostaglandin G/H synthase 1 (Homo sapiens, UniProt P23219); experiment: Tested in vitro for inhibition against Prostaglandin G/H synthase 1 in human blood
Rattus norvegicus [9] = experiment: Inhibition of edema after oral administration at 2 mg/kg/day; format: functional
Method in brief: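 Adjuvant-induced arthritis in female Lewis rats. Compound was given orally at 2 mg/kg/day, and noninjected paw edema inhibition was read at day 21, 10 rats/group.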

Mus musculus [10] = organism: Mus musculus; experiment: Compound was evaluated for its effective dose to inhibit exudate PGE-2; In active; method in brief: as §4
Rattus norvegicus [11] = experiment: Effective dose for inhibition of edema of the non injected paw in rat
[12] = as §1; format: functional; settings: Mus musculus, Stomach; method in brief: as §2
[13] = as §3; format: functional; settings: Mus musculus; method in brief: as §4

Prostaglandin G/H synthase 1 (Homo sapiens, UniProt P23219), sequence (P23219 whole entry): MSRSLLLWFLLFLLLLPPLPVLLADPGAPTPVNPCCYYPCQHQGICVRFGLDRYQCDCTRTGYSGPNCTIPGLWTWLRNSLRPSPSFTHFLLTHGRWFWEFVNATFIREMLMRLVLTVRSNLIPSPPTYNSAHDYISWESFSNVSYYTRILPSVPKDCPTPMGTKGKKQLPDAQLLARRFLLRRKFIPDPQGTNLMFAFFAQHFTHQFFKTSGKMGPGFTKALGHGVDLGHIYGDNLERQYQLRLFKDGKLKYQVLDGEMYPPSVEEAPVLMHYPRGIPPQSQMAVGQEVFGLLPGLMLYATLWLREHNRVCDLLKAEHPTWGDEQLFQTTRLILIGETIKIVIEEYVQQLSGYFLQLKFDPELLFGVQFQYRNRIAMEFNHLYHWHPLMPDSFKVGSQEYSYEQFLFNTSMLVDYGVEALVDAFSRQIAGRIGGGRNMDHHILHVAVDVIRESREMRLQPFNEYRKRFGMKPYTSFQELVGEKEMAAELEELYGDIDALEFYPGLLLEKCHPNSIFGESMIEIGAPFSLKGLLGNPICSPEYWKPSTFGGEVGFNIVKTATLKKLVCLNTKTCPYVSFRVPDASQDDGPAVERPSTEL

Structure (SMILES) | pIC50 [1] | pIC50 [2] | further results
Cn1c(-c2ccccc2)c2c(c1-c1ccccc1)CCCC2 | < 6.00 |  | 
c1ccc(-c2[nH]c(-c3ccccc3)c3c2CNC3)cc1 | < 7.00 | 6.00 | 
Clc1cc2c(cc1Cl)C(c1ccccc1)NC2c1ccccc1 (stereo not drawn) | < 7.00 |  | 
c1cc(-c2[nH]c(-c3ccncc3)c3c2C2CCC3C2)ccn1 | < 7.00 |  | 
c1ccc(C2NC(c3ccccc3)c3ccccc32)cc1 (stereo not drawn) |  | < 5.60 | 
Nn1c(-c2ccccc2)c2c(c1-c1ccccc1)CCCC2 | 8.74 | 6.00 | 
CC1=C(C)Cc2c(-c3ccccc3)[nH]c(-c3ccccc3)c2C1 | 7.84 | < 7.00 | 
C1=CC2CCC1c1c(-c3ccccc3)[nH]c(-c3ccccc3)c12 | 7.45 | < 6.00 | 
c1cn(-c2ccc(-c3[nH]c(-c4ccc(-n5ccnc5)cc4)c4c3CCCC4)cc2)cn1 | < 7.00 | 6.00 | 
CSc1ccc(-c2[nH]c(-c3ccc(SC)cc3)c3c2CCCC3)cc1 | 6.30 | 6.30 | 
CC1=C(C)Cc2c(c(-c3ccccc3)n(C)c2-c2ccccc2)C1 | < 6.00 |  | 
c1ccc(-c2[nH]c(-c3ccccc3)c3c2C2CCC3CC2)cc1 | 8.80 | 6.60 | ED50 (Mus musculus [3]): > 40 mg/kg; ED50 (Mus musculus [4]): > 40 mg/kg
CC(=O)Nc1cc(-c2[nH]c(-c3ccc(F)c(NC(C)=O)c3)c3c2C2CCC3C2)ccc1F | < 7.00 |  | 
CC1Cc2c(-c3ccccc3)[nH]c(-c3ccccc3)c2CC1C (stereo not drawn) | 8.51 | 6.00 | 
COc1ccc2c(c1)c(CC(=O)O)c(C)n2C(=O)c1ccc(Cl)cc1 [INDOMETHACIN] |  |  | Gastric score [5]: 2.4
Fc1ccc(-c2[nH]c(-c3ccc(F)cc3)c3c2C2CCC3C2)cc1 |  |  | ED50 (Rattus norvegicus [6]): 0.35 mg/kg/day; pIC50 [7]: 10.10; ED50 (Mus musculus [3]): > 40 mg/kg; pIC50 [8]: 6.00; ED50 (Mus musculus [4]): 6.8 mg/kg; Gastric score [5]: 0.3
c1ccc(CN2Cc3c(-c4ccccc4)[nH]c(-c4ccccc4)c3C2)cc1 | < 7.00 |  | 
Fc1ccc(-c2[nH]c(-c3ccc(F)cc3)c3c2CCCC3)cc1 | 8.77 | 7.00 | inhibition in vivo at 2 mg/kg/day (Rattus norvegicus [9]): 15%; ED50 (Mus musculus [3]): 50 mg/kg; ED50 (Mus musculus [4]): 20 mg/kg
c1ccc(-c2cn3c(c2-c2ccccc2)CCC3)cc1 | 7.54 | 5.60 | 
Fc1ccc(C2NC(c3ccc(F)cc3)c3ccccc32)cc1 (stereo not drawn) | < 7.00 |  | 

Structure (SMILES) | pIC50 [1] | pIC50 [2] | further results
CS(=O)(=O)c1ccc(-c2[nH]c(-c3ccc(F)cc3)c3c2C2CCC3C2)cc1 (stereo not drawn) | 6.15 | < 5.30 | 
Cc1ccc(-c2[nH]c(-c3ccc(C)cc3)c3c2CCCC3)cc1 |  | 6.30 | IN (Mus musculus [10]): inactive
c1ccc(-c2cc(-c3ccccc3)n3c2CCC3)cc1 | 7.30 | > 6.00 | 
c1ccc([C@H]2N[C@H](c3ccccc3)c3ccccc32)cc1 |  | < 5.60 | ED50 (Mus musculus [3]): 100 mg/kg; ED50 (Mus musculus [4]): 100 mg/kg
CS(=O)(=O)Nn1c(-c2ccccc2)c2c(c1-c1ccccc1)CCCC2 | 6.30 | < 6.00 | 
c1ccc(-c2sc(-c3ccccc3)c3ccccc23)cc1 | 7.96 | 6.00 | 
Cc1ccc(-c2cc(C(F)(F)F)nn2-c2ccc(S(N)(=O)=O)cc2)cc1 [CELECOXIB] |  |  | ED50 (Rattus norvegicus [6]): 0.32 mg/kg/day; ED50 (Rattus norvegicus [11]): 0.37 mg/kg/day; Gastric score [5]: 0.7; ED50 [12]: > 40 mg/kg; ED50 [13]: 10 mg/kg
O=C(O)Cn1c(-c2ccccc2)c2c(c1-c1ccccc1)CCCC2 | < 7.00 |  | 
c1ccc(-c2[nH]c(-c3ccccc3)c3c2C2CCC3C2)cc1 | 8.59 | 7.00 | ED50 (Mus musculus [3]): 80 mg/kg; ED50 (Mus musculus [4]): 20 mg/kg; Gastric score [5]: 0.3
CS(=O)(=O)c1ccc(-c2[nH]c(-c3ccc(S(C)(=O)=O)cc3)c3c2C2CCC3C2)cc1 | < 5.00 |  | 
c1ccc(-c2[nH]c(-c3ccccc3)c3c2CCC3)cc1 |  | 6.60 | ED50 (Mus musculus [3]): 10 mg/kg; ED50 (Mus musculus [4]): 20 mg/kg
COc1ccc(-c2[nH]c(-c3ccc(OC)cc3)c3c2CCCC3)cc1 | 7.67 | 6.00 | 
c1ccc(-c2cc3n(c2-c2ccccc2)CCC3)cc1 | 8.00 | > 6.00 | 
Fc1ccc(-c2[nH]c(-c3ccc(F)cc3)c3c2C2CCC3CC2)cc1 | 9.22 | 6.64 | ED50 (Rattus norvegicus [6]): 0.15 mg/kg/day; pIC50 [7]: 9.92; ED50 (Mus musculus [3]): > 20 mg/kg; pIC50 [8]: 4.52; ED50 (Mus musculus [4]): 3.5 mg/kg; Gastric score [5]: 0.3
CNc1cc(-c2[nH]c(-c3ccc(F)c(NC)c3)c3c2C2CCC3C2)ccc1F | < 7.00 |  | 
Fc1ccc(-c2[nH]c(-c3ccc(F)cc3)c3c2C2C=CC3C2)cc1 | 8.35 | 6.30 | 
Fc1ccc(-c2[nH]c(-c3ccc(-n4ccnc4)cc3)c3c2CCCC3)cc1 | 7.38 | 6.30 | 
c1ccc(-c2[nH]c(-c3ccccc3)c3c2CCCC3)cc1 | 8.82 | 7.00 | ED50 (Mus musculus [3]): 50 mg/kg; ED50 (Mus musculus [4]): 20 mg/kg
Clc1ccc(-c2[nH]c(-c3ccc(Cl)cc3)c3c2CCCC3)cc1 | 8.30 | < 5.30 | ED50 (Mus musculus [3]): > 80 mg/kg; ED50 (Mus musculus [4]): 20 mg/kg
